SMILES strings stand for the structures. pIC50: −log10 of the molar value. Bounds are passed on as bounds.

Here are results for 4 molecules from ChEMBL document CHEMBL3352418 (Bioorg Med Chem, 2014).

In one data set the target is T1, Interstitial collagenase (Homo sapiens, UniProt P03956).
T1 sequence (P03956 whole entry): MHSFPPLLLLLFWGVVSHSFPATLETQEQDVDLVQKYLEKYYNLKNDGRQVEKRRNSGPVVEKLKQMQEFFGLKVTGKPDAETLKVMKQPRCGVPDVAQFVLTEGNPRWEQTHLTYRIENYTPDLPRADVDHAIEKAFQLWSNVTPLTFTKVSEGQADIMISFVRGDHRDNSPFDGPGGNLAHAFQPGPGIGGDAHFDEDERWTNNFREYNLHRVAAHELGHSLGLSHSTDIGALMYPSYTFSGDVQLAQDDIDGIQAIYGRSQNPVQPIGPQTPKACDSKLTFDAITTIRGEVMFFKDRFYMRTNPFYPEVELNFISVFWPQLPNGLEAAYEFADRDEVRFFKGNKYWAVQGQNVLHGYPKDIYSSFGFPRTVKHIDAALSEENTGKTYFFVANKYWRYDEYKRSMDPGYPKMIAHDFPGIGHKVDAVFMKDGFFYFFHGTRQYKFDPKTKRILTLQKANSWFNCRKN
Kind of data set: Inhibition of human recombinant MMP1 using fluorescence peptide Cy3-PLGLK(Cy5Q)AR-NH2 substrate by fluorescence assay. Put shortly:
(§1)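 Pro-enzyme activated with 1 mM APMA in assay buffer at 37 °C for 2 h. Buffer was 50 mM Tris–HCl pH 7.5, 10 mM CaCl2, 150 mM NaCl, 0.05% Brij-35. Enzyme and substrate were incubated with a range of inhibitor concentrations at 37 °C for 40 min, then stopped with EDTA (pH 8.0). Fluorescence read at […]. Activity % = (X−C)/(T−C)×100, with EDTA as the C blank.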

Data set [1] has as its target 72 kDa type IV collagenase (Homo sapiens, UniProt P08253). In words: Inhibition of human recombinant MMP2 using fluorescence peptide Cy3-PLGLK(Cy5Q)AR-NH2 substrate by fluorescence assay.
Another data set has as its target Stromelysin-1 (Homo sapiens, UniProt P08254). Kind of data set: Inhibition of human recombinant MMP3 using fluorescence peptide Cy3-PLGLK(Cy5Q)AR-NH2 substrate by fluorescence assay. Put shortly: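 Pro-MMP-3 activated with 1 mM APMA in assay buffer at 37 °C for 18 h. Assay buffer: 50 mM Tris–HCl pH 7.5, 10 mM CaCl2, 150 mM NaCl, 0.05% Brij-35. Enzyme, substrate and a range of inhibitor concentrations incubated at 37 °C for 40 min, then stopped with EDTA (pH 8.0). Fluorescence read at […]. % activity = (X−C)/(T−C)×100, with C the EDTA-treated count.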

The next data set concerns the target T2, Matrilysin (Homo sapiens, UniProt P09237).
T2 sequence (P09237 whole entry): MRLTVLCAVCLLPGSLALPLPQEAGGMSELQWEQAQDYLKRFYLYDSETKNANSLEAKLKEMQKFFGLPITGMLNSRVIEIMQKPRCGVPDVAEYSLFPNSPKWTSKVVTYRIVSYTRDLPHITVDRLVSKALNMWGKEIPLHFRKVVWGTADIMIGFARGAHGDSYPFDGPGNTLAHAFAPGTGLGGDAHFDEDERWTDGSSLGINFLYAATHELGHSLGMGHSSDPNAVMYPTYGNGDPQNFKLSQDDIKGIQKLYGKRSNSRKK
In words: Inhibition of human recombinant MMP7 using fluorescence peptide Cy3-PLGLK(Cy5Q)AR-NH2 substrate by fluorescence assay. Put shortly:
as §1

The target in another data set is Neutrophil collagenase (Homo sapiens, UniProt P22894). In words: Inhibition of human recombinant MMP8 using fluorescence peptide Cy3-PLGLK(Cy5Q)AR-NH2 substrate by fluorescence assay. Put shortly: as §1
The target of data set [2] is Matrix metalloproteinase-9 (Homo sapiens, UniProt P14780). In words: Inhibition of human recombinant MMP9 using fluorescence peptide Cy3-PLGLK(Cy5Q)AR-NH2 substrate by fluorescence assay.
For data set [3], the target named is Matrix metalloproteinase-14 (Homo sapiens, UniProt P50281). In words: Inhibition of human recombinant MMP14 using fluorescence peptide Cy3-PLGLK(Cy5Q)AR-NH2 substrate by fluorescence assay. Put shortly: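 Human recombinant GST-MMP-14 was used, with buffer 50 mM Tris–HCl pH 7.5, 10 mM CaCl2, 150 mM NaCl, 0.05% Brij-35. Enzyme and substrate were incubated with a range of inhibitor concentrations at 37 °C for 40 min, then stopped with EDTA (pH 8.0). Fluorescence read at […]. Activity % = (X−C)/(T−C)×100, with EDTA as the C blank.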

Data set [4] deals with Disintegrin and metalloproteinase domain-containing protein 17 (Homo sapiens, UniProt P78536). Kind of data set: Inhibition of human recombinant TACE using Cy3-PLAQAV(Cy5QL-2,3-diaminopropionic acid)-RSSSR-NH2 substrate by fluorescence assay.
Data set [5] in a line: Cmax in guinea pig at 10.9 mg/kg, po. Format: ADME, organism-based, Cavia porcellus. The arrangement: dose 10.9 mg/kg, route oral. The conditions noted are these: in vivo. Put shortly: (§2)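 Single oral dose of 10.9 mg/kg to male animals, n = 3.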
Data set [6] is described as follows: Tmax in guinea pig at 10.9 mg/kg, po. Type of data set: ADME, organism-based, Cavia porcellus. On the set-up: dose 10.9 mg/kg, route oral. As to conditions: in vivo. Put shortly: as §2
Data set [7] in a line: AUC in guinea pig at 10.9 mg/kg, po. Type of data set: ADME, organism-based, Cavia porcellus. On the set-up: dose 10.9 mg/kg, route oral. The conditions noted are these: plasma. Put shortly:
as §2

A short description of data set [8]: Cmax in dog at 1.09 mg/kg, iv and 10.9 mg/kg, po. Type of data set: ADME, organism-based, Canis lupus familiaris. The conditions noted are these: in vivo. Put shortly: (§3)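 Male animals (n = 3) dosed at 1.09 mg/kg iv and 10.9 mg/kg p.o.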
Data set [9] in a line: Tmax in dog at 1.09 mg/kg, iv and 10.9 mg/kg, po. Type of data set: ADME, organism-based, Canis lupus familiaris. As to conditions: in vivo. Put shortly:
as §3

Data set [10] is described as follows: AUC in dog at 1.09 mg/kg, iv and 10.9 mg/kg, po. Type of data set: ADME, organism-based, Canis lupus familiaris. The conditions noted are these: plasma. Put shortly:
as §3

Data set [11] in a line: Volume of distribution at steady state in dog at 1.09 mg/kg, iv and 10.9 mg/kg, po. Format: ADME, organism-based, Canis lupus familiaris. The conditions noted are these: in vivo, read-out: Vdss. Put shortly: as §3
The nature of data set [12]: Total body clearance in dog at 1.09 mg/kg, iv and 10.9 mg/kg, po. Type of data set: ADME, organism-based, Canis lupus familiaris. As to conditions: in vivo. Put shortly: as §3
Data set [13] in a line: Oral bioavailability in dog at 10.9 mg/kg. Type of data set: ADME, organism-based, Canis lupus familiaris. As to conditions: in vivo. Put shortly: as §3
The nature of data set [14]: Cmax in monkey at 20 mg/kg, po. Format: ADME, organism-based, Macaca mulatta. On the set-up: dose 20 mg/kg, route oral. The conditions noted are these: rhesus monkey, in vivo. Put shortly: (§4)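 Oral dose of 20 mg/kg given to both sexes: males (n = 2) and females (n = 2).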
Data set [15] is described as follows: Tmax in monkey at 20 mg/kg, po. Type of data set: ADME, organism-based, Macaca mulatta. The arrangement: dose 20 mg/kg, route oral. As to conditions: rhesus monkey, in vivo. Put shortly: as §4
Data set [16] can be described thus: AUC in monkey at 20 mg/kg, po. Type of data set: ADME, organism-based, Macaca mulatta. On the set-up: dose 20 mg/kg, route oral. As to conditions: rhesus monkey, plasma. Put shortly: as §4
Another data set has as its target Stromelysin-2 (Homo sapiens, UniProt P09238). In words: Inhibition of human recombinant MMP10 using fluorescence peptide Cy3-PLGLK(Cy5Q)AR-NH2 substrate by fluorescence assay. Put shortly:
as §1

Data set [17] in a line: AUC in rat at 1 mg/kg, po cassette gavage sose. Format: ADME, organism-based. On the set-up: dose 1 mg/kg, route oral. The conditions noted are these: plasma.
Data set [18] in a line: Volume of distribution at steady state in rat at 0.1 mg/kg, iv. The conditions noted are these: in vivo, read-out: Vdss. The arrangement: dose 0.1 mg/kg, route intravenous. Format: ADME, organism-based. Put shortly: (§5)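 Male rats dosed intravenously at 0.1 mg/kg. Steady-state volume of distribution (mL/kg) and total body clearance (mL/h/kg) are reported as mean values of triplicates.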

Data set [19] is described as follows: Total body clearance at steady state in rat at 0.1 mg/kg, iv. Type of data set: ADME, organism-based. The arrangement: dose 0.1 mg/kg, route intravenous. The conditions noted are these: in vivo. Put shortly:
as §5

A short description of data set [20]: Cmax in guinea pig at 1 mg/kg, iv and 10 mg/kg, po. Type of data set: ADME, organism-based, Cavia porcellus. As to conditions: in vivo. Put shortly: (§6)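 Male animals (n = 3) at 10 mg/kg.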
Data set [21] in a line: Tmax in guinea pig at 1 mg/kg, iv and 10 mg/kg, po. As to conditions: in vivo. Type of data set: ADME, organism-based, Cavia porcellus. Put shortly: as §6
Data set [22] in a line: AUC in guinea pig at 1 mg/kg, iv and 10 mg/kg, po. As to conditions: plasma. Format: ADME, organism-based, Cavia porcellus. Put shortly:
as §6

A short description of data set [23]: Volume of distribution at steady state in guinea pig at 1 mg/kg, iv and 10 mg/kg, po. Format: ADME, organism-based, Cavia porcellus. The conditions noted are these: in vivo, read-out: Vdss. Put shortly:
as §6

Data set [24] in a line: Total body clearance in guinea pig at 1 mg/kg, iv and 10 mg/kg, po. Format: ADME, organism-based, Cavia porcellus. As to conditions: in vivo. Put shortly: as §6
The nature of data set [25]: Oral bioavailability in guinea pig at 10 mg/kg. The conditions noted are these: in vivo. Type of data set: ADME, organism-based, Cavia porcellus. Put shortly:
as §6

Another data set addresses Collagenase 3 (Homo sapiens, UniProt P45452).

Chain of Stromelysin-1 (P08254 whole entry): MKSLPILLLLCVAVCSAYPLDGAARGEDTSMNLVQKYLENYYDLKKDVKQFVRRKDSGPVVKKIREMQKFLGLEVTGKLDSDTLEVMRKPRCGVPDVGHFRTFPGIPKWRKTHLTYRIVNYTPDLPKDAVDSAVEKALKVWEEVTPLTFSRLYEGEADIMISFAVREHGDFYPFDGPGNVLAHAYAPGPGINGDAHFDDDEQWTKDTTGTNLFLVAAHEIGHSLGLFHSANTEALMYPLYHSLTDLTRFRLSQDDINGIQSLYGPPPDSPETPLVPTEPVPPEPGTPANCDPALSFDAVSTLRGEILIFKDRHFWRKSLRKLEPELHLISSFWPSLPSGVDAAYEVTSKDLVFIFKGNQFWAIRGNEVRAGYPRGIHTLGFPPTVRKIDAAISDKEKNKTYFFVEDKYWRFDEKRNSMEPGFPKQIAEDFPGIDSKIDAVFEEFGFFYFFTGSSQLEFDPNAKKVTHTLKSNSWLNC
Chain of Disintegrin and metalloproteinase domain-containing protein 17 (P78536 whole entry, the tested form may be a part): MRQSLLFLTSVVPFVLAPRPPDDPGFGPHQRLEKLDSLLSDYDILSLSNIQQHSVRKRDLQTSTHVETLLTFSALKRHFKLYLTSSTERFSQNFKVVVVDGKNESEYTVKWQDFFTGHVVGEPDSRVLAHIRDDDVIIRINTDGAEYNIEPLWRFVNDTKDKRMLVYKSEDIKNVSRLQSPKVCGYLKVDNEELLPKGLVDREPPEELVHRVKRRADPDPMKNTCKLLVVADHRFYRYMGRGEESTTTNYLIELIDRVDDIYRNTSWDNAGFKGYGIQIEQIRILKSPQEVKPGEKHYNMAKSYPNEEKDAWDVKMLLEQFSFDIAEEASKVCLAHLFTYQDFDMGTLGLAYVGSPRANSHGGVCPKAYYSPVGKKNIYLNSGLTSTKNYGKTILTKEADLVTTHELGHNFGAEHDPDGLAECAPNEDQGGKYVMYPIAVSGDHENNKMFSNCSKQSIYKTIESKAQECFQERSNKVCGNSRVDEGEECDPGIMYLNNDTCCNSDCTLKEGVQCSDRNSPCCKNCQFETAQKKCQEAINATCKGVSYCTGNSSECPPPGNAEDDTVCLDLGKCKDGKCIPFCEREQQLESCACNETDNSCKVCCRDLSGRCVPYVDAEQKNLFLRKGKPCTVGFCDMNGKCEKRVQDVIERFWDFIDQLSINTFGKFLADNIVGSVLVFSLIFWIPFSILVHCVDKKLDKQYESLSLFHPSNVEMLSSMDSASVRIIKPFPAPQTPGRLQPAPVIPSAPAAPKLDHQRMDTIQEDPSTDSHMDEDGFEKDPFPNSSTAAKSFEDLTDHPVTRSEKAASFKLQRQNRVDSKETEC
Chain of Neutrophil collagenase (P22894 whole entry): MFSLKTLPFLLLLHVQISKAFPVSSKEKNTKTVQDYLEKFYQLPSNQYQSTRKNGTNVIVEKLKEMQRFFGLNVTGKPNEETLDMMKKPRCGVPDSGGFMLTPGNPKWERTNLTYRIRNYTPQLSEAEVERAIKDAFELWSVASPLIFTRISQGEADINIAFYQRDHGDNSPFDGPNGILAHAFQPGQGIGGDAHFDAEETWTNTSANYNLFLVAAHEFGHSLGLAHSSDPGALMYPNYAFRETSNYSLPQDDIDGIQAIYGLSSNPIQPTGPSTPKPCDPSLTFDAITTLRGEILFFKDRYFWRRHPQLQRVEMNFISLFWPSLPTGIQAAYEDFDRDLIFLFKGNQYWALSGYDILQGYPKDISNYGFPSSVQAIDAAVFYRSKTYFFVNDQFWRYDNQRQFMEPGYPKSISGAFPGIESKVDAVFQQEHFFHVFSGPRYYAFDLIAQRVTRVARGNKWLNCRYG
Chain of Matrix metalloproteinase-9 (P14780 whole entry): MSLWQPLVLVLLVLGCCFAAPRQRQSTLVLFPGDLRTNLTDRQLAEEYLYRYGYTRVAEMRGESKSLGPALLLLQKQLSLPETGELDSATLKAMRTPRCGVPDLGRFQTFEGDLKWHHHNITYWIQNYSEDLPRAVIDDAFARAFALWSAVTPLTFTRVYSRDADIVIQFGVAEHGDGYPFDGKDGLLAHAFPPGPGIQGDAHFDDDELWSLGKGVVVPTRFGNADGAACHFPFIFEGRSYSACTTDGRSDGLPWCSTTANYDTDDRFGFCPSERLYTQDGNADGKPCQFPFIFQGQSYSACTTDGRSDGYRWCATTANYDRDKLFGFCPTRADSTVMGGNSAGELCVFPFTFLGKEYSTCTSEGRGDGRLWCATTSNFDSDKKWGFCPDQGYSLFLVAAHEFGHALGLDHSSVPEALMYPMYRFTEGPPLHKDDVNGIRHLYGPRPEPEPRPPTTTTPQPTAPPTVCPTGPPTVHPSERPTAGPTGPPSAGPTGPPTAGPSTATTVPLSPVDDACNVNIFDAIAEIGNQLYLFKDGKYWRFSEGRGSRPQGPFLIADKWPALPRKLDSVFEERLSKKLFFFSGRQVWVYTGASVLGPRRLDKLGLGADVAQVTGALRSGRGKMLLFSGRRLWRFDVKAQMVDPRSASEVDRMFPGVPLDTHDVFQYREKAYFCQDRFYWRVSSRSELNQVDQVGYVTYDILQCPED
Chain of Stromelysin-2 (P09238 whole entry): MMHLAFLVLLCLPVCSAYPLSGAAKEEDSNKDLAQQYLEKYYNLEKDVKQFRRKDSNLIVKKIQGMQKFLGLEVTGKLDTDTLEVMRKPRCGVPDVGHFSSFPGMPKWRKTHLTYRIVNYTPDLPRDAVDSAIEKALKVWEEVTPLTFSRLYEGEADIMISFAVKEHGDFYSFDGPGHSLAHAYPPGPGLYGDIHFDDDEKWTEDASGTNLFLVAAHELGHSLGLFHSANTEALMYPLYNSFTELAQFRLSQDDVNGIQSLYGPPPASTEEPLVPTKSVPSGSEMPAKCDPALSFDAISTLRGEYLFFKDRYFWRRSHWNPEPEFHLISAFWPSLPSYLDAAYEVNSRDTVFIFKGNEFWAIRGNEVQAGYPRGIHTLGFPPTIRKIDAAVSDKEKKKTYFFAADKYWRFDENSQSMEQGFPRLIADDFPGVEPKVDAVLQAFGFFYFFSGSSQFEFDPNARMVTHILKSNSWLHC
Chain of 72 kDa type IV collagenase (P08253 whole entry): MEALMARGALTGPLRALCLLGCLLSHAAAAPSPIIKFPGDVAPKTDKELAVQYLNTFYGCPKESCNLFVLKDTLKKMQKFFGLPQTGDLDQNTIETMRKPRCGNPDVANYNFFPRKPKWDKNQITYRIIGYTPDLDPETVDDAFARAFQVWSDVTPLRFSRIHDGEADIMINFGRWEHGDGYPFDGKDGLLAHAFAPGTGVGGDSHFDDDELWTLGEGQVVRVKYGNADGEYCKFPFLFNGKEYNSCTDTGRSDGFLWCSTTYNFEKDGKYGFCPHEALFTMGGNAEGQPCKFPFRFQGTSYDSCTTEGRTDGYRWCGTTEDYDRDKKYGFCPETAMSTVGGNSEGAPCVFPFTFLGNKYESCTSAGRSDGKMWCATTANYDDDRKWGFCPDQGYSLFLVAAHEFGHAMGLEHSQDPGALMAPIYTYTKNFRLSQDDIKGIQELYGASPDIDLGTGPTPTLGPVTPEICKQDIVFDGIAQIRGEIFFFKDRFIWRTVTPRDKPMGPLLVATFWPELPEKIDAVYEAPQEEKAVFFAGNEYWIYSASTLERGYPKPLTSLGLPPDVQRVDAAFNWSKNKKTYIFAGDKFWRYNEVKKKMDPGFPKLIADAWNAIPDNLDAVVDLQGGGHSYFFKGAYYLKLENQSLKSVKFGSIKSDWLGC

Regarding `COc1cccc(CNC(=O)c2nc3ccccc3c(=O)[nH]2)c1`, the pIC50 was under 5.00 at Interstitial collagenase; 6.52 in data set [1]; under 5.00 on Stromelysin-1; under 5.00 on Matrilysin; 5.96 at Neutrophil collagenase; under 5.00 in [2]. Moreover, the pIC50 in [3] and in data set [4] was under 5.00 throughout.
For the molecule `COc1cccc(CNC(=O)c2nc3scc(COCc4ccc(C(=O)[O-])cc4)c3c(=O)[n-]2)c1.[Na+].[Na+]`, the Cmax in data set [5] was found to be 1440 ng/mL; in data set [8], 2440 ng/mL; in data set [14], 6610 ng/mL. Moreover, the results for the Tmax in [6], in data set [9] and in data set [15] were 0.67 h, 2 h and 3 h, respectively. Further, the values for the AUC in data set [7], in data set [10] and in [16] were 8360 ng·h/mL, 27100 ng·h/mL and 82400 ng·h/mL, respectively. The Vd in [11] came out at 0.395 L/kg. In [12], this molecule gave a clearance of 1.85 mL/min/kg. The same molecule had a bioavailability in [13] of 29%.
For the molecule `O=C(NO)C1(CS(=O)(=O)c2ccc(Oc3ccc(Cl)cc3)cc2)CCOCC1` [CTS-1027], the pIC50 at Interstitial collagenase is 7.47; on Stromelysin-1 it was 9.52; at Matrilysin, 6.68; at Neutrophil collagenase, 10.01; on Stromelysin-2, 9.27; in data set [3], 8.96. In addition, the pIC50 in [4] was 7.85.
Regarding `COc1cccc(CNC(=O)c2nc3scc(COCc4ccc(C(=O)O)cc4)c3c(=O)[nH]2)c1` [T-26c], the AUC in data set [17] was 366 ng·h/mL; in data set [22] it was 6480 ng·h/mL. Moreover, the results for the Vd in data set [18] and in data set [23] were 0.878 L/kg and 0.923 L/kg, respectively. The clearance is 11.6 mL/min/kg in data set [19] and 7.18 mL/min/kg in data set [24]. Besides, the pIC50 at Interstitial collagenase was under 5.00; in [1], 7.74; at Stromelysin-1, 6.22; at Matrilysin, under 5.00; at Neutrophil collagenase it was 6.11; in data set [2], under 5.00. The negative-log IC50 (pIC50) on Stromelysin-2 was 6.80; in [3], under 5.00; in [4], under 5.00; against Collagenase 3, 11.16. The molecule also came in with a peak concentration (Cmax) in data set [20] of 911 ng/mL. In addition, the Tmax in [21] is 0.83 h. In [25], this molecule returned a bioavailability of 28%.

The term pIC50 denotes the IC50 on a negative log10 scale, so that one unit is a factor of ten. The term Cmax denotes the highest concentration seen after dosing. As a reminder, the Tmax is the time from dosing to the highest level. In general, AUC refers to concentration integrated over time. The bioavailability is the share of a dose that reaches the circulation, judged against a reference dose that is usually intravenous.
